ChEMBL document CHEMBL1125746, “Novel heteroarotinoids: synthesis and biological activity” (1991)

Columns and labels:
[1] = target: T1, Ornithine decarboxylase (Mus musculus) (UniProt P00860); experiment: Compound was evaluated for the ability to inhibit the phorbol ester induced increase of mouse epidermal ornithine decarboxylase (ODC) activity by 50% when administered topically using ODC assay.; format: functional
T1 sequence (whole entry): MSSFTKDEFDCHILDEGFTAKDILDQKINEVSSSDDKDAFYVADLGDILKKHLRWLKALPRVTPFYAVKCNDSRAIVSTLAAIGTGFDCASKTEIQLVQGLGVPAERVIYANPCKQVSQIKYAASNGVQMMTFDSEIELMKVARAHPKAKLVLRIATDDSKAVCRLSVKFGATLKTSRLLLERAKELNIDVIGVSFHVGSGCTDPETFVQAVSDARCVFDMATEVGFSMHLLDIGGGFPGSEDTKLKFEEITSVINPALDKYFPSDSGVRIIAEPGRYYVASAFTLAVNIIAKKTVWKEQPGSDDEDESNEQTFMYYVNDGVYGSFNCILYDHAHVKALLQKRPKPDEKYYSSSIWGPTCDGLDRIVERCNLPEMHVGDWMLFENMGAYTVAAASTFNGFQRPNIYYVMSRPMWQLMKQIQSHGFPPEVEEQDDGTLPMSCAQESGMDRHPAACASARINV
Summary of the method: (§1)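 Retinoids applied topically to mouse skin at 0.1, 1.0, 5.0, 10 and 50 nmol, 1 h before 10 nmol TPA. Epidermal ODC activity measured 4.5 h after TPA as nmol CO2/30 min per mg protein. ID50 (dose giving 50% inhibition of TPA-induced ODC) read from dose-response curves; three experiments, results normalized.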

HL-60 = experiment: Compound was evaluated for the retinoid-induced differentiation of the human myeloid leukemia cell line HL-60 using trans-retinoic acid as the standard.; format: functional; conditions: read-out: ED50 (the source's name)
[2] = target: T1, Ornithine decarboxylase (Mus musculus); experiment: Compound was evaluated for the percentage inhibition of test retinoid as compared to the control by ODCassay; format: functional; conditions: concentration not given here
Summary of the method: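 Single topical retinoid dose of 34 nmol given 1 h before 10 nmol TPA on mouse skin. Epidermal ODC assayed 4.5 h after TPA as nmol CO2/30 min per mg protein. Three groups of two mice each. % inhibition = [(ODC with TPA) − (ODC with TPA + retinoid)]/(ODC with TPA) × 100.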

[3] = target: T1, Ornithine decarboxylase (Mus musculus); experiment: Compound was evaluated for the ability to inhibit the phorbol ester induced increase of mouse epidermal ornithine decarboxylase; format: functional; summary of the method: as §1
[4] = target: Ornithine decarboxylase (Mus musculus) (UniProt P00860); experiment: Compound was evaluated for the ability to inhibit the phorbol ester induced increase of mouse epidermal ornithine decarboxylase (ODC) activity by 50% when administered topically using ODC assay.

SMILES | ID50 [1] [nM] | EC50 (HL-60) [nM] | also measured
CC1(C)CCOc2ccc(/C(=C/c3ccc(C(=O)O)cc3)C(F)(F)F)cc21 | > 50 | > 1000 | 
CC1=C(/C=C/C(C)=C/C=C/C(C)=C\C(=O)O)C(C)(C)CCC1 [ISOTRETINOIN] |  | 100 | 
CC(/C=C/C=C(\C)c1ccc2c(c1)C(C)(C)CCS2)=C\C(=O)O | 3.3 | 500 | 
CC1(C)CC(C)(C)c2cc(/C(=C/c3ccc(C(=O)O)cc3)C(F)(F)F)ccc2S1 | > 50 |  | 
C/C(=C\c1ccc(C(=O)O)cc1)c1ccc2c(c1)C(C)(C)CC(C)(C)S2 | 0.31 | > 1000 | 
COC(=O)c1ccc(/C=C(/c2ccc3c(c2)C(C)(C)CCS3)C(F)(F)F)cc1 | > 50 |  | 
CC1=C(/C=C/C(C)=C/C=C/C(C)=C/C(=O)O)C(C)(C)CCC1 [TRETINOIN] | 0.12 | 50 | 
C/C(=C\C=C\[C@H]1C[C@@H]1C(=O)O)c1ccc2c(c1)C(C)(C)CCS2 | 35 | > 1000 | 
C/C(=C\c1ccc(C(=O)O)cc1)c1ccc2c(c1)C(C)(C)CS2.CCCCCCCCCCCCCC(=O)OCC1(C)[C@H]2[C@@H]3C=C(CO)C[C@]4(O)C(=O)C(C)=C[C@H]4[C@@]3(O)[C@H](C)[C@@H](O)[C@]21OC(C)=O (some centres undefined) |  |  | inhibition [2]: 91%; ID50 [3]: 22 nM
CC(/C=C/C=C(\C)c1ccc2c(c1)C(C)(C)CC(C)(C)S2)=C\C(=O)O | 3.7 | > 1000 | 
COC(=O)c1ccc(/C=C(\C)c2ccc3c(c2)C(C)(C)CC(C)(C)S3)cc1 |  |  | ID50 [4]: 0.3 nM
COC(=O)c1ccc(/C=C(/c2ccc3c(c2)C(C)(C)CC(C)(C)S3)C(F)(F)F)cc1 | > 50 |  | 
CC1(C)CCSc2ccc(/C(=C/c3ccc(C(=O)O)cc3)C(F)(F)F)cc21 | 35 | > 1000 | 
COC(=O)c1ccc(/C=C(/c2ccc3c(c2)C(C)(C)CCO3)C(F)(F)F)cc1 | > 50 |  | 
CCCCCCCCCCCCCC(=O)OCC1(C)[C@H]2[C@@H]3C=C(CO)C[C@]4(O)C(=O)C(C)=C[C@H]4[C@@]3(O)[C@H](C)[C@@H](O)[C@]21OC(C)=O.COC(=O)c1ccc(/C=C(\C)c2ccc3c(c2)C(C)(C)CS3)cc1 (some centres undefined) |  |  | inhibition [2]: 94%; ID50 [3]: 1.2 nM
